From PubChem BioAssay
MC4R antag cAMP – antagonists of human melanocortin 4 receptor (MC4R). P32245. MC4R-expressing cells, MTII-stimulated cAMP, LANCE TR-FRET. inhibition, % at 6.5 µM. actives 0.48% (n = 360,000);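 active = inhibition above its plate's cutoff, the mean of tested wells on that plate plus 3 SD, cut at about 29% in these data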
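Test system: U2OS cells stably expressing human melanocortin 4 receptor (MC4R); also added: Melanotan II challenge; compound: 6.5 µM single dose; timing: 30-min compound preincubation, 1-h Melanotan II challenge, 1-h detection, room temperature; signal: Eu-cAMP/anti-cAMP TR-FRET, emission 671 nm; repeats: one well per compound, no replicates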
HTR2A ag – activates the mouse 5-HT2A serotonin receptor | P35363 | CHO-K1 mHTR2A beta-arrestin complementation, luminescence; percent of 30 µM serotonin response | activation, % at 7.6 µM | actives 0.66% (n = 360,000) | AID 624169;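 active = activation above a run cutoff, the mean activation of all tested compounds plus 3 SD, cut at about 14% in these data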
MC4R ag barr – activates human MC4R beta-arrestin recruitment; activation, % at 8.9 µM; P32245; AID 540308; actives 0.98% (n = 360,000); U2OS MC4R beta-arrestin complementation, luminescence; percent of melanotan II response, DMSO zero;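 active = activation above a per-plate cutoff, the mean activation of sample wells on that plate plus 3 SD, cut at about 8% in these data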
TAAR1 ag – agonists of human TAAR1; actives 0.99% (n = 360,000); activation, % at 3 µM; AID 624467; Q96RJ0; CHO RD-HGA16 TAAR1, Fluo-8 calcium fluorescence; vehicle wells 0%, saturating PEA agonist 100%;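 active = activation above the mean activation of all test compounds in the run plus 3 SD, cut at about 38% in these data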
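Benchmarks: low control DMSO, high control PEA (EC100); System: CHO RD-HGA16 cells carrying human TAAR1 plus Gα16; Detection: Fluo-8 fluorescence, 5 s baseline then 140 s kinetic read; Schedule: 17-24 h plating, Fluo-8 75 min 37 °C, 30 min RT; Read-out basis: % activation from peak over basal fluorescence ratio, DMSO-to-PEA scaled.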
TAAR1 antag – antagonists of human TAAR1 | Q96RJ0 | CHO RD-HGA16 TAAR1, Fluo-8 calcium fluorescence, antagonist | inhibition, % at 3 µM | actives 1.5% (n = 360,000) | AID 624466;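 active = inhibition above a per-plate cutoff, the mean inhibition of test compounds on that plate plus 3 SD, cut at about 49% in these data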
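Test system: hTAAR1-expressing CHO RD-HGA16 cells, Gα16-coupled; Probe or stimulus: EC80 β-phenethylamine stimulus; Compound dosing: single nominal final test compound concentration of 3 µM; Timing: 140 s kinetic read after compound, 140 s after agonist; Signal: Fluo-8 calcium-sensitive fluorescence; Measure: % inhibition of agonist calcium response; Controls: DMSO and EC80 PEA controls.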
Beta2AR agonist – agonists of human beta-2 adrenergic receptor inducing internalization; P07550; Am2.2-beta2AR cells, FAP receptor internalization, flow cytometry; response, % (no concentration beside the values); actives 0.43% (n = 340,000); AID 504454;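 active = response above a set limit, near 3 SD of response in nonfluorescent compounds, cut at about 42% in these data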
MC4R barr ag – human MC4R beta-arrestin agonism confirmation; shares compounds with MC4R ag barr; U2OS MC4R beta-arrestin recruitment, luminescence; scaled DMSO 0%, Melanotan II 100%; activation, % at 8.9 µM; actives 31% (n = 2,400);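 active = mean activation across replicates above the hit cutoff set in the earlier primary screen, cut at about 8% in these data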
MOR-DOR barr ag – activates mu-delta opioid heterodimer, MC4R agonist counter-screen; U2OS PathHunter beta-arrestin, beta-gal luminescence; percent of deltorphin B response, DMSO zero; actives 5.8% (n = 2,400); activation, % at 9.2 µM; AID 602194; shares compounds with MC4R ag barr;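 active = mean activation across replicates exceeds the hit threshold derived in the earlier primary screen, cut at about 18% in these data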
Target sequence (P35372 whole entry, looked up): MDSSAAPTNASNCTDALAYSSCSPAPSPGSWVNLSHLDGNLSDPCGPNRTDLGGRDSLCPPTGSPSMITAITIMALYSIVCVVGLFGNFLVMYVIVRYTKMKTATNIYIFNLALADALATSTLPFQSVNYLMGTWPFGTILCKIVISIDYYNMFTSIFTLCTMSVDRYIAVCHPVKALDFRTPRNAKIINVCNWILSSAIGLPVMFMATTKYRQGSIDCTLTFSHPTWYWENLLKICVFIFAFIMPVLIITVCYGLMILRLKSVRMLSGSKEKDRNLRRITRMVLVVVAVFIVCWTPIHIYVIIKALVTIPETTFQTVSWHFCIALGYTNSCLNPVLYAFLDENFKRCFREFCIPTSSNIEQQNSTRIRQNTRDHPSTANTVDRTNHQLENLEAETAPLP
Target sequence (P41143 whole entry, looked up): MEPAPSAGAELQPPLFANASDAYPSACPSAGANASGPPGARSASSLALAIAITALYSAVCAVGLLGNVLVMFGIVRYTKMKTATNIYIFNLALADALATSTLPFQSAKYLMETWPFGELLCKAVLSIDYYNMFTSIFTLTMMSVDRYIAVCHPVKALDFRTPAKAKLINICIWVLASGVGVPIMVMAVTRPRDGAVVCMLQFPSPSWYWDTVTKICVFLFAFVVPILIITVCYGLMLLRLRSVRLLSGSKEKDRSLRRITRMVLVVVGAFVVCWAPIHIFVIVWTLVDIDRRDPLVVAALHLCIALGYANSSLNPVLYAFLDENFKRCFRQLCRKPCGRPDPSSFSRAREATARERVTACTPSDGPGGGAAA
Of the large screens only hits and unclear results are named; the others gave an inactive call (follow-up assays come after a bar, where shown). Shown are actives, neighbours in structure and some others; about 4.3% of the full set was active somewhere.

O=C1NC2(NN1c1ccccc1)C1CC3CC(C1)CC2C3 (centres undefined)	MC4R ag barr 18.0 | MC4R barr ag inactive | MOR-DOR barr ag inactive
COc1cc(NC(=O)c2cc3c(=O)n(C)c4ccccc4c3n2C)cc(OC)c1OC	MC4R ag barr 31 | MC4R barr ag inactive | MOR-DOR barr ag inactive
Cc1cc(NC(=O)CCSc2nc(-c3ccco3)cc(C(F)(F)F)n2)no1	MC4R ag barr 9.9 | MC4R barr ag inactive | MOR-DOR barr ag inactive
COc1ccc(NC(=O)CSc2ccccc2)cc1S(=O)(=O)N1CCOCC1	none
COC(=O)c1sccc1N/N=C/c1cccc(OC)c1O	MC4R ag barr 13.9 | MC4R barr ag inactive | MOR-DOR barr ag inactive
COc1ccccc1CCNC(=O)c1c(N)[nH]c(C(=O)c2ccccc2)c1-c1ccc(Br)cc1	none (no result: MC4R antag cAMP, MC4R ag barr, Beta2AR agonist)
CCOC(=O)c1c(Nc2ccccc2)sc(/C=C2\C=Nc3ccccc32)c1O	MC4R ag barr 15 (no result: TAAR1 ag, TAAR1 antag) | MC4R barr ag inactive | MOR-DOR barr ag inactive
C=CCc1cc(/C=N/NC(=O)CSc2nnc(CCCc3ccc(OC)cc3)o2)cc(OC)c1O	MC4R ag barr 33.4 | MC4R barr ag inactive | MOR-DOR barr ag inactive
COc1cc(/C=C/C(=O)O)cc(S(=O)(=O)Nc2ccc3c(c2)OCO3)c1OC	none
O=C(CN1c2ccccc2Sc2ccccc21)NNC(=O)Nc1ccc(Cl)c(Cl)c1	MC4R ag barr 23 | MC4R barr ag inactive | MOR-DOR barr ag inactive
CCC[C@H]1CN(Cc2cccnc2)C(=O)[C@@H]1CC(=O)Nc1ccc(Br)cc1	none (no result: Beta2AR agonist)
CC1Sc2ccc(C(=O)OCc3ccccc3Cl)cc2NC1=O (centres undefined)	MC4R ag barr 35 | MC4R barr ag inactive | MOR-DOR barr ag inactive
CCC(=O)N1CCN(c2ccc(NC(=O)c3ccc4ccccc4c3)cc2)CC1	MC4R ag barr 16.7 | MC4R barr ag inactive | MOR-DOR barr ag inactive
CSc1ccc(/C=C(/Sc2nnc(-c3ccccc3)o2)C(=O)O)cc1	MC4R ag barr 22.0 | MC4R barr ag inactive | MOR-DOR barr ag inactive
Cn1c(=O)c2c(ncn2CC(=O)N/N=C/C(Br)=C/c2ccccc2)n(C)c1=O	none
Cc1ccc2nc(NC(=O)c3cc(-c4ccco4)nc4ccccc34)sc2c1	MC4R ag barr 23 | MC4R barr ag 13 | MOR-DOR barr ag inactive
COc1ccc(-c2cc(C(F)(F)F)nc(SCC(=O)Nc3ccc4c(c3)OCO4)n2)cc1	none
O=C(CN1CCCCCCC1)Nc1cc(Cl)cc(Cl)c1	MC4R ag barr 14 | MC4R barr ag inactive | MOR-DOR barr ag inactive
COc1cccc(C(c2sc3ncnn3c2O)N2CC(C)OC(C)C2)c1 (centres undefined)	none
CCn1cc(C(=O)NCc2cccc(C(F)(F)F)c2)c(=O)c2ccc(C)nc21	MC4R ag barr 14 | MC4R barr ag inactive | MOR-DOR barr ag inactive
COc1cc(NC(=O)c2ccc(-c3ccc(F)c(F)c3)c3ccoc23)cc(OC)c1OC	MC4R ag barr 14 (no result: Beta2AR agonist) | MC4R barr ag inactive | MOR-DOR barr ag inactive
O=C(CN1CCCC1)Nc1cccc(Cl)c1	none
CC(=O)Nc1ccc2nc(NC(=O)c3cccnc3)sc2c1	none
